Reference: ChEMBL document CHEMBL2346582, “Guanidino anthrathiophenediones as G-quadruplex binders: uptake, intracellular localization, and anti-Harvey-Ras gene activity in bladder cancer cells” (J Med Chem, 2013)
pIC50, pKd: −log10 of the molar value. Calls of active or inactive are those of the source. The rule behind the calls is not given here.

Legend:
Homo sapiens [1] = species on record: Homo sapiens; experiment: Thermal stabilization of human HRAS1 G-quadruplex FAM-TCGGGTTGCGGGCGCAGGGCACGGGCG-TAMRA DNA assessed as change in melting temperature at 1:5 DNA:ligand ratio by FRET assay
How it was run: (§1)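 FRET melting of 200 nM dual-labelled quadruplex in 50 mM Tris-HCl with KCl (100 mM for htelo and hras-1, 10 mM for KRAS and hras-2). Ligand at r = 5 ([ligand]/[quadruplex]; hras-2 tabulated at r = 4). Samples held 5 min at 20 °C, then heated 1 °C/min to 95 °C. ΔTM is the TM with ligand minus TM without ligand (±0.5 K). For hras-1 both biphasic transitions are given.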

Homo sapiens [2] = species on record: Homo sapiens; experiment: Thermal stabilization of human NRAS G-quadruplex FAM-GGGAGGGGCGGGUCUGGG-TAMRA RNA assessed as melting temperature at 1:1 DNA:ligand ratio by FRET assay
How it was run: (§2)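 FRET melting in 50 mM Tris-HCl pH 7.4 with an equimolar ligand:quadruplex ratio (r = 1). Conditions: NRAS RNA and hras-2 in 10 mM KCl; hras-1 in 100 mM KCl, with ΔTM taken from its second transition. Ramp 1 °C/min from 20 to 95 °C after 5 min equilibration. TM and ΔTM (±0.5 K) versus ligand-free quadruplex.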

[3] = Binding affinity to human HRAS1 G-quadruplex FAM-TCGGGTTGCGGGCGCAGGGCACGGGCG-TAMRA DNA assessed as quenching of fluorescence emission by FRET titration assay
How it was run: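 FRET titration of 200 nM oligonucleotide dual-labelled at its ends with carboxyfluorescein (donor) and tetramethylrhodamine (acceptor), in 50 mM Tris-HCl with KCl (100 mM for htelo and hras-1, 10 mM for KRAS and hras-2). Ligand binding quenches the emission, mainly the acceptor at 580 nm. The fraction of filled sites was fitted to the Hill equation to give apparent KD and the Hill coefficient.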

NIH3T3 = experiment: Cytotoxicity against mouse NIH/3T3 cells at 1 to 30 uM after 72 hrs by resazurin assay; format: cell-based; settings: NIH3T3, 72 h
How it was run: (§3)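 Cells seeded at 3000 per well the day before treatment, grown in DMEM with 10% FBS. Ligand added at 1, 2.5, 5, 10, 20, 30 μM for 72 h. Viability measured by resazurin and expressed as % of untreated cells; mean of three independent measurements. IC50 is the concentration reducing proliferation by 50%.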

T-24 [4] = experiment: Binding affinity to interleukin-8 promoter DNA in human T24 cells at 0.5 to 5 uM treated for 24 hrs prior to transfection measured 72 hrs post transfection by dual-luciferase reporter gene assay relative to control; format: cell-based; settings: in the assay text read “5 uM” for “0.5 to 5 uM”
How it was run: (§4)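 T24 cells pretreated 24 h with ligand (0.5, 2.5, 5 μM). Then co-transfected with jet-PEI: firefly reporter (250 ng/well), either HRAS promoter wild type, HRAS promoter with 4 point mutations in the quadruplex motifs, or IL-8 promoter, plus CMV-Renilla (10 ng/well). Dual-Glo read 72 h post-transfection. Firefly/Renilla expressed as T/C × 100 relative to untreated cells.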

T-24 (Homo sapiens) = experiment: Cellular uptake in human T24 cells after 4 hrs by FACS flow cytometric analysis in presence of dynasore; settings: t24, 4 h
Homo sapiens [5] = species on record: Homo sapiens; experiment: Thermal stabilization of human HRAS2 G-quadruplex FAM-CGGGGCGGGGCGGGGGCGGGGGCG-TAMRA DNA assessed as as change in melting temperature at 1:1 DNA:ligand ratio by FRET assay; how it was run: as §2
Homo sapiens [6] = species on record: Homo sapiens; experiment: Thermal stabilization of human HRAS2 G-quadruplex FAM-CGGGGCGGGGCGGGGGCGGGGGCG-TAMRA DNA assessed as as change in melting temperature at 1:4 DNA:ligand ratio by FRET assay
T-24 [7] = experiment: Cellular uptake in human T24 cells assessed as accumulation in nucleoli at 2.5 uM after 2 hrs by propidium iodide staining-based confocal microscopic analysis; format: ADME, cell-based; settings: t-24, 2 h
How it was run: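 T24 cells plated (3 × 10^5) on coverslips and treated after 24 h with 2.5 μM ligand for 2 h. Fixed in 3% paraformaldehyde and permeabilized with Triton X-100. Cytoplasm immunostained for DRP1 with FITC secondary; nuclei stained with propidium iodide plus RNase A. Ligand red fluorescence excited at 543 nm; confocal Z-sections at 2 μm intervals.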

T-24 [8] = experiment: Cellular uptake in human T24 cells at 0.5 to 10 uM after 8 hrs by flow cytometric analysis; format: ADME, cell-based; settings: t-24, 8 h
How it was run: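 Cells plated at 5 × 10^4 per well and treated next day with ligand at […] for 8 h. Then trypsinized, resuspended in PBS and analysed by flow cytometry (488 nm excitation, FL3 680 nm, log scale), at least 10,000 cells per sample. Uptake read from intrinsic ligand red fluorescence.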

T-24 [9] = experiment: Binding affinity to HRAS quadruplex DNA mutant in human T24 cells assessed as reduction in gene expression at 0.5 to 5 uM treated for 24 hrs prior to transfection measured 72 hrs post transfection by dual-luciferase reporter gene assay relative to control; format: cell-based; how it was run: as §4
HEK293 = experiment: Cytotoxicity against human HEK293 cells expressing wild type HRAS at 1 to 30 uM after 72 hrs by resazurin assay; format: cell-based; settings: HEK293, 72 h; how it was run: as §3
T-24 [10] = experiment: Cellular uptake in human T24 cells after 4 hrs by FACS flow cytometric analysis in presence of dynasore; format: ADME, cell-based; settings: t-24, 4 h
How it was run: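 T24 cells pretreated 30 min with 80 μM dynasore, then exposed to 5 μM ligand for 4 h. Analysed by flow cytometry (488 nm laser, FL3 680 nm channel), at least 10,000 cells.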

T-24 [11] = experiment: Antiproliferative activity against human T24 cells by trypan blue assay; format: functional, cell-based
Mus musculus = species on record: Mus musculus; experiment: Thermal stabilization of mouse KRAS G-quadruplex FAM-GCGGGAGGGAGGGAAGGAGGGAGGGAGGGAG-TAMRA DNA assessed as change in melting temperature at 1:5 DNA:ligand ratio by FRET assay; how it was run: as §1
Homo sapiens [12] = species on record: Homo sapiens; experiment: Thermal stabilization of human NRAS G-quadruplex FAM-GGGAGGGGCGGGUCUGGG-TAMRA RNA assessed as change in melting temperature at 1:1 DNA:ligand ratio by FRET assay; how it was run: as §2
Homo sapiens [13] = species on record: Homo sapiens; experiment: Thermal stabilization of human telomeric G-quadruplex FAM-TTAGGGTTAGGGTTAGGGTTAGGG-TAMRA DNA assessed as change in melting temperature at 1:5 DNA:ligand ratio by FRET assay; how it was run: as §1
[14] = Binding affinity to human NRAS G-quadruplex FAM-GGGAGGGGCGGGUCUGGG-TAMRA RNA assessed as quenching of fluorescence emission by FRET titration assay
How it was run: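 RNA quadruplex, 200 nM, dual-labelled with FAM and TAMRA, in 50 mM Tris-HCl pH 7.4, 10 mM KCl. Titrated with ligand at r = 1–5 ([ligand]/[quadruplex]). The fraction of bound quadruplex was calculated from quenching of fluorescence and fitted to the Hill equation to give KD.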

T-24 [15] = experiment: Binding affinity to HRAS G-quadruplex DNA in human T24 cells assessed as reduction in p21HRAS level at 5 uM by immunoblotting analysis relative to control

Structure (SMILES) | deltaTm (Homo sapiens [1]) [K] | Tm (Homo sapiens [2]) [°C] | pKd [3] | Drug uptake (T-24 (Homo sapiens)) | deltaTm (Homo sapiens [5]) [K] | deltaTm (Homo sapiens [6]) [K] | Drug uptake (T-24 [7]) | Drug uptake (T-24 [8]) | Drug uptake (T-24 [10]) | deltaTm (Mus musculus) [K] | deltaTm (Homo sapiens [12]) [K] | deltaTm (Homo sapiens [13]) [K] | pKd [14] | pIC50 (NIH3T3) | Activity (T-24 [4]) | Activity (T-24 [9]) | pIC50 (HEK293) | Activity (T-24 [11]) | Activity (T-24 [15])
N=C(N)NCCCNc1c2c(c(NCCNC(=N)N)c3ccsc13)C(=O)c1ccccc1C2=O | 13 | 86 | 6.44 | Active | 4 | 17 | Active | Active | Active | 27 | 9 | 21 | 6.92 | < 4.52 | inactive | inactive | 4.70 | inactive | 
N=C(N)NCCNc1c2c(c(NCCNC(=N)N)c3sccc13)C(=O)c1ccccc1C2=O | 12 | 82 | 6.47 |  | 3 | 19 | Active | Active | Not Active | 15 | 5 | 14 | 6.42 | 4.70 | inactive | inactive | < 4.52 | inactive | Active

Now those with a higher pKd [3], led by results:

deltaTm (Homo sapiens [1]) [K] | Tm (Homo sapiens [2]) [°C] | pKd [3] | Drug uptake (T-24 (Homo sapiens)) | deltaTm (Homo sapiens [5]) [K] | deltaTm (Homo sapiens [6]) [K] | Drug uptake (T-24 [7]) | Drug uptake (T-24 [8]) | Drug uptake (T-24 [10]) | deltaTm (Mus musculus) [K] | deltaTm (Homo sapiens [12]) [K] | deltaTm (Homo sapiens [13]) [K] | pKd [14] | Structure (SMILES) | pIC50 (NIH3T3) | Activity (T-24 [4]) | Activity (T-24 [9]) | pIC50 (HEK293) | Activity (T-24 [11]) | Activity (T-24 [15])
16 | 88 | 6.55 |  | 3 | 12 | Active | Active | Not Active | 28 | 11 | 23 | 7.05 | N=C(N)NCCCNc1c2c(c(NCCNC(=N)N)c3sccc13)C(=O)c1ccccc1C2=O | 4.70 | inactive | inactive | < 4.52 | inactive | 
20 | > 90 | 6.68 | Active | 7 | 26 |  | Active | Active | 35 | > 13 | 34 | 7.22 | N=C(N)NCCCCNc1c2c(c(NCCCCNC(=N)N)c3sccc13)C(=O)c1ccccc1C2=O | < 4.52 | inactive | inactive | < 4.52 | inactive | Active
19 | 88 | 6.52 | Active | 3 | 17 | Active | Active | Active | 33 | 11 | 21 | 6.96 | N=C(N)NCCCNc1c2c(c(NCCCNC(=N)N)c3sccc13)C(=O)c1ccccc1C2=O | < 4.52 | inactive | inactive | < 4.52 | inactive | 
